Assays:
[1] = target: T1, Adenosine receptor A3 (Rattus norvegicus, UniProt P28647); test: Binding affinity for adenosine A3 receptor in CHO cell membranes using [125I]IB-MECA
T1 sequence (P28647 whole entry): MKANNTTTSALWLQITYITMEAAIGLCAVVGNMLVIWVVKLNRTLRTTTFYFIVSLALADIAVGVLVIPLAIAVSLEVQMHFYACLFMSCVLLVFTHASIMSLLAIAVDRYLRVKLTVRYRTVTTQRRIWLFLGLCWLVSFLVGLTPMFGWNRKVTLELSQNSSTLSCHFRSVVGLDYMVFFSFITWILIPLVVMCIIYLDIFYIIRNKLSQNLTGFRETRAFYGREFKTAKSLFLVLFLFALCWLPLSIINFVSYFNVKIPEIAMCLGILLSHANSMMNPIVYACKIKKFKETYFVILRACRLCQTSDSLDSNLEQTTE

[2] = organism: Rattus norvegicus; test: Ratio of affinity for A1 AND P3LP receptor
[3] = target: Adenosine receptor A2a (Rattus norvegicus, UniProt P30543); test: Binding affinity for Adenosine A2A receptor in rat brain membranes using [3H]CGS-21680; type: cell membranes
Sequence of Adenosine receptor A2a (P30543 whole entry): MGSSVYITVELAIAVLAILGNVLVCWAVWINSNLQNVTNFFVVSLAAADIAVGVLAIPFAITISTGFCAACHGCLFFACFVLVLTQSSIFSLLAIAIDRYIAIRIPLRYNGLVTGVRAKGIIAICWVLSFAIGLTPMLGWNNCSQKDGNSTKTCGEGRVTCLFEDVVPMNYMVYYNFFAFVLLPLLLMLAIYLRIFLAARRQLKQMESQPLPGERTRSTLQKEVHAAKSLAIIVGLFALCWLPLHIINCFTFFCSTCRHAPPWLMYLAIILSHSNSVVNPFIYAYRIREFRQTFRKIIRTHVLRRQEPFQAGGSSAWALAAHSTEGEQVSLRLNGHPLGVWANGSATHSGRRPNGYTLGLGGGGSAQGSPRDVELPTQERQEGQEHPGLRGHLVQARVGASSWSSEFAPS

[4] = organism: Rattus norvegicus; test: Ratio of affinity for A2A and P3LP receptors
[5] = organism: Rattus norvegicus; test: Ratio of affinity for A3 and P3LP receptors
[6] = target: T2, Adenosine receptor A2b (Rattus norvegicus) (UniProt P29276); test: Agonist activity as cAMP production in CHO cells expressing rat Adenosine A2B receptor at 100 uM; type: functional, cell-based
T2 sequence (whole entry): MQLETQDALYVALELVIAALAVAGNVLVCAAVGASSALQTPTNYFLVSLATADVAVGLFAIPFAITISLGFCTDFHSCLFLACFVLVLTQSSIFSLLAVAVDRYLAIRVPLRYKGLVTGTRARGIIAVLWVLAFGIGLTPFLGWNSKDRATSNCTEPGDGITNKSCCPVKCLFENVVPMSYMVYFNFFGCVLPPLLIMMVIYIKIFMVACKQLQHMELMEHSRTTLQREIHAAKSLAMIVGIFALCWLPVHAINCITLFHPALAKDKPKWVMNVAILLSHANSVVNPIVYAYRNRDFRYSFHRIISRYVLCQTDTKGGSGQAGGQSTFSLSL
Method in brief: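 Rat A2B receptor cDNA transfected into CHO cells; agonism read as cAMP production with test compound at 100 µM, given as percentage of NECA-induced activity.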

[7] = target: T3, Adenosine receptor A1 (Rattus norvegicus, UniProt P25099); test: Binding activity against Adenosine A1 receptor from rat brain membranes using [3H]8-cyclopentyl-1,3-dipropylxanthine (DPCPX)
T3 sequence (P25099 whole entry): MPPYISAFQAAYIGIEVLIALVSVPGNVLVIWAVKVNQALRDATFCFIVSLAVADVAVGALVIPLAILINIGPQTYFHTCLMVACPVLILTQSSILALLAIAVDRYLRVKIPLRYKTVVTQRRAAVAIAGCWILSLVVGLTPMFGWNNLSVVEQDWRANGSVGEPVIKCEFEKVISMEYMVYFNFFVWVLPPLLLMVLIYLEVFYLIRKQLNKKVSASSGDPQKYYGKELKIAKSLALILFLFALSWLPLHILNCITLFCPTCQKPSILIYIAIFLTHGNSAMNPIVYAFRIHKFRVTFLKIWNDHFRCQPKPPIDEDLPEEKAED

Q: Which Ki [1] does the source give for `CCCCCNC(=O)[C@H]1O[C@@H](n2cnc3c(N)ncnc32)[C@H](O)[C@@H]1O` here?
A: The Ki was 5.56 µM.

Q: What about the Ratio [2] of the same compound?
A: Its Ratio is 80.2.

Q: What about the Ki [3] of the same compound?
A: Its Ki is 0.605 µM.

Q: What about the Ratio [4] of the same compound?
A: The Ratio was 49.6.

Q: What about the Ratio [5] of the same compound?
A: The Ratio was 456.

Q: And the Activity [6]?
A: The Activity was 3.4%.

Q: And the Ki [7]?
A: The Ki was 0.979 µM.

Q: For `C#CC(O)[C@H]1O[C@@H](n2cnc3c(N)ncnc32)[C@H](O)[C@@H]1O` (some centres not stated), which Ki [1] is on record?
A: Its Ki is 310 µM.

Q: What about the Ratio [2] of the same compound?
A: The Ratio was 44.9.

Q: And the Ki [3]?
A: The Ki was 2.11 µM.

Q: What about the Ratio [4] of the same compound?
A: The Ratio was 105.

Q: What about the Ratio [5] of the same compound?
A: The Ratio was 15500.

Q: What about the Activity [6] of the same compound?
A: Its Activity is 10%.

Q: What about the Ki [7] of the same compound?
A: The Ki was 0.897 µM.

Q: Which results are given for `Nc1ncnc2c1ncn2[C@@H]1O[C@H](C(=O)NC2CCCCC2)[C@@H](O)[C@H]1O`?
A: Ki [1]: 15.1 µM; Ratio [2]: 275; Ki [3]: 2.5 µM; Ratio [4]: 137; Ratio [5]: 830; Activity [6]: 1.9%; Ki [7]: 5.02 µM

Q: How did the Activity [6] turn out when `CCNC(=O)[C@H]1O[C@@H](n2cnc3c(N)ncnc32)[C@H](O)[C@@H]1O` was run?
A: The Activity was 100.
